We go through six compounds from ChEMBL document CHEMBL4177701, “A novel series of enoyl reductase inhibitors targeting the ESKAPE pathogens, Staphylococcus aureus and Acinetobacter baumannii” (Bioorg Med Chem, 2018).

Molecules are shown by their SMILES. Converted amounts (≈) assume the structure as drawn. The source made the active and inactive calls. The calls are words filed in the database; no cut-off is given here. Where only a bound is given, the exact number is not on record here.

A short description of assay [1]: Competitive inhibition of Acinetobacter baumannii 2208 ATCC 19606 FabI using crotonyl-CoA as substrate in presence of NADPH/NADH after 10 mins by fluorescence assay. Details: species or system Acinetobacter baumannii ATCC 19606 = CIP 70.34 = JCM 6841.
Assay [2] relates to Staphylococcus aureus. Kind of assay: Antibacterial activity against Staphylococcus aureus RN4220 over-expressing FabI by microbroth dilution method. Format: functional. The method in brief: (§1)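 Broth microdilution MIC; reported value is mean of at least two runs, within two-fold experimental uncertainty.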
Assay [3] relates to Acinetobacter baumannii. Nature of the assay: Synergistic antibacterial activity against MDR Acinetobacter baumannii ATCC BAA-1605 assessed as fold reduction in colistin MIC by checkerboard method. Format: functional.
Assay [4] concerns Staphylococcus aureus. Nature of the assay: Antibacterial activity against methicillin-resistant Staphylococcus aureus subsp. aureus Rosenbach ATCC 43300 by microbroth dilution method. The class given is functional. The method in brief: as §1
For assay [5], the target named is T1, Enoyl-[acyl-carrier-protein] reductase [NADPH] FabI (Staphylococcus aureus, UniProt Q6GI75).
T1 sequence (Q6GI75 whole entry): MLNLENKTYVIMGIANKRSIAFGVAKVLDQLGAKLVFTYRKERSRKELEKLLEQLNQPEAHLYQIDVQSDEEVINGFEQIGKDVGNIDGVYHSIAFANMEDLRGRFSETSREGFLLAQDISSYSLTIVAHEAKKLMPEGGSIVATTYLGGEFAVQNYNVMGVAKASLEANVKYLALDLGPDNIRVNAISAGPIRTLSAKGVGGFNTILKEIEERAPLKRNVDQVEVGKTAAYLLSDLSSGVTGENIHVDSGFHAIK
Kind of assay: Competitive inhibition of Staphylococcus aureus subsp. aureus Rosenbach ATCC 43300 FabI using crotonyl-CoA as substrate in presence of NADPH/NADH after 10 mins by fluorescence assay.

Assay [6] concerns Acinetobacter baumannii. Kind of assay: Antibacterial activity against Acinetobacter baumannii 2208 ATCC 19606 by microbroth dilution method. The following applies: ATCC 19606 = CIP 70.34 = JCM 6841 2208. Format: functional. The method in brief: (§2)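 Microbroth dilution MIC; each value is the mean of at least two runs, within two-fold experimental uncertainty.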
In assay [7] the test system is Acinetobacter baumannii. Kind of assay: Synergistic antibacterial activity against Acinetobacter baumannii 2208 ATCC 19606 in presence of colistin by checkerboard method. The class given is functional. The following applies: ATCC 19606 = CIP 70.34 = JCM 6841 2208.
Assay [8] addresses T2, Enoyl-[acyl-carrier-protein] reductase [NADPH] FabI (Staphylococcus aureus) (UniProt Q6GI75).
T2 sequence (whole entry): T1 sequence (Q6GI75 whole entry)
Nature of the assay: Binding affinity to Staphylococcus aureus subsp. aureus Rosenbach ATCC 43300 FabI by SPR assay.

Assay [9] deals with Acinetobacter baumannii. Kind of assay: Synergistic antibacterial activity against Acinetobacter baumannii 2208 ATCC 19606 assessed as colistin MIC by checkerboard method. As to conditions: ATCC 19606 = CIP 70.34 = JCM 6841 2208. Format: functional.
For assay [10], the system named is Acinetobacter baumannii. Nature of the assay: Synergistic antibacterial activity against Acinetobacter baumannii 2208 ATCC 19606 assessed as fractional inhibitory concentration in presence of colistin by checkerboard method. The class given is functional, ATCC 19606 = CIP 70.34 = JCM 6841 2208.
The test system of another assay is Escherichia coli. Kind of assay: Antibacterial activity against Escherichia coli BW25113 mutant by microbroth dilution method. The class given is functional. The method in brief: as §1
Assay [11] concerns Staphylococcus aureus. Kind of assay: Antibacterial activity against Staphylococcus aureus RN4220 by microbroth dilution method. Format: functional. The method in brief: as §1
For assay [12], the system named is Staphylococcus aureus. Nature of the assay: Antibacterial activity against Staphylococcus aureus Newman by microbroth dilution method. The class given is functional. The method in brief: as §2
For assay [13], the system named is Acinetobacter baumannii ATCC 19606 = CIP 70.34 = JCM 6841. Nature of the assay: Binding affinity to Acinetobacter baumannii 2208 ATCC 19606 FabI by SPR assay.
The nature of assay [14]: Inhibition of Acinetobacter baumannii 2208 ATCC 19606 FabI using crotonyl-CoA as substrate in presence of NADPH/NADH after 10 mins by fluorescence assay. The arrangement: species or system Acinetobacter baumannii ATCC 19606 = CIP 70.34 = JCM 6841. A digest of the protocol:
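AbFabI, 200 nM, in 50 mM MES/100 mM NaCl with 200 μM NADH, 0.1 mg/mL BSA and 0.01% triton. Reaction started with 300 μM crotonyl-CoA. NADH fluorescence read at 340/460 nm. Compounds tested at 0.4 nM–200 μM. Initial 10-min slopes were compared with a DMSO no-compound control. At least two independent experiments, each in duplicate; two-fold uncertainty.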

Assay [15] concerns the target T1, Enoyl-[acyl-carrier-protein] reductase [NADPH] FabI. Kind of assay: Inhibition of Staphylococcus aureus subsp. aureus Rosenbach ATCC 43300 FabI using crotonyl-CoA as substrate in presence of NADPH/NADH after 10 mins by fluorescence assay. The method in brief:
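SaFabI enzyme, 300 nM, in 50 mM MES/100 mM NaCl with 200 μM NADPH, 0.1 mg/mL BSA, 0.01% triton; started with 400 μM crotonyl-CoA. NADPH fluorescence at 340/460 nm. Compounds 0.4 nM–200 μM. Slopes over first 10 min compared with DMSO control for % inhibition. At least two independent experiments, each in duplicate. Two-fold experimental uncertainty.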

Assay [16] concerns Staphylococcus aureus. Nature of the assay: Selectivity ratio of MIC for Staphylococcus aureus RN4220 over-expressing FabI to MIC for Staphylococcus aureus RN4220. The class given is functional.
Assay [17] has as its system HepG2. Kind of assay: Cytotoxicity against human HepG2 cells assessed as reduction in cell viability after 24 hrs in presence of 0.5% FBS by MTT assay. Format: cell-based. The following applies: HepG2, 24 h. The method in brief:
(§3)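 HepG2 cells in EMEM with either 10% FBS or 0.5% FBS plus 10% Cell-Ess serum replacement. Seeded at 25,000 cells/well and incubated overnight at 37 °C, 5% CO2. Treated 24 h at 100–3 μg/mL, with matched DMSO controls. MTT added for 2 h, formazan extracted in DMSO, absorbance read at 570 nm. Run in duplicate; IC50 taken from the viability plot against the DMSO control.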

The subject of assay [18] is HepG2. Kind of assay: Cytotoxicity against human HepG2 cells assessed as reduction in cell viability after 24 hrs in presence of 10% FBS by MTT assay. Format: cell-based. As to conditions: HepG2, 24 h. The method in brief: as §3

With `O=C(Cc1ccccc1Cl)N1CCC(c2ccccn2)C1` (racemic), the Ki in [1] is 15.4 µM; in assay [5], 6.8 µM. For the same compound, the MIC against Staphylococcus aureus [2] was 200 µg/mL (≈ 665 µM); in the assay on Staphylococcus aureus [4] it was 200 µg/mL (≈ 665 µM); against Acinetobacter baumannii [6], greater than 200 µg/mL; with Acinetobacter baumannii [7], 50 µg/mL; in the assay with Acinetobacter baumannii [9] it was 0.39 µg/mL; against Escherichia coli, greater than 200 µg/mL. Also, the MIC in the assay with Staphylococcus aureus [11] turned out to be 100 µg/mL (≈ 332 µM); with Staphylococcus aureus [12], 166 µM (≈ 50 µg/mL). Moreover, the “fold change (FC)” value in the assay on Acinetobacter baumannii [3] is reported as 10. In addition, the result in [8] and in [13] was Active. The FIC in the assay on Acinetobacter baumannii [10] is given as 0.5. In addition, the IC50 in assay [14] was found to be 30.7 µM.

As for `CC(=O)Nc1ccc(CC(=O)N2CCC(c3nccs3)C2)cc1` (racemic), the Ki is greater than 50 µM in [1] and greater than 37.1 µM in assay [5]. For the same compound, the MIC in the assay on Staphylococcus aureus [2], against Staphylococcus aureus [4], against Acinetobacter baumannii [6] and against Escherichia coli was greater than 200 µg/mL each time. For the same compound, the IC50 in assay [15] and in assay [14] was greater than 100 µM each time. Also, the outcome in assay [8] and in assay [13] was Active.

For `O=C(Cc1c(F)cccc1Cl)N1CCC(c2ccc3c(c2)OCO3)C1` (racemic), in the assay with Staphylococcus aureus [16], the Selectivity ratio is on record as greater than 4. The Ki is greater than 100 µM in assay [1] and 0.7 µM in assay [5]. The MIC in the assay with Staphylococcus aureus [4] was greater than 200 µg/mL; in the assay with Acinetobacter baumannii [6] it was greater than 200 µg/mL; against Escherichia coli it was greater than 200 µg/mL; in the assay with Staphylococcus aureus [11], 25 µg/mL (≈ 69.1 µM); against Staphylococcus aureus [12], 69.1 µM (≈ 25 µg/mL). The result in assay [8] and in [13] was Active. For the same compound, the IC50 in assay [14] is greater than 200 µM.

For `COc1ccc(C2CCN(C(=O)Cc3ccc(NC(C)=O)cc3)C2)cc1` (racemic), the figures for the Ki in assay [1] and in assay [5] were greater than 50 µM and greater than 37.1 µM, respectively. In addition, the MIC in the assay on Staphylococcus aureus [2], with Staphylococcus aureus [4], with Acinetobacter baumannii [6] and against Escherichia coli was greater than 200 µg/mL each time. Besides, the IC50 in assay [15] and in assay [14] was greater than 100 µM in each case. The result in assay [8] and in assay [13] was Active.

For the compound `O=C(Cc1ccccc1F)N1CCC(c2ccccc2)C1` (racemic), the Ki in assay [1] is 2 µM; in [5], 1.9 µM. In addition, the MIC in the assay on Staphylococcus aureus [2] is 200 µg/mL (≈ 706 µM); in the assay with Staphylococcus aureus [4], 100 µg/mL (≈ 353 µM); in the assay with Acinetobacter baumannii [6], greater than 200 µg/mL; in the assay on Acinetobacter baumannii [7], 25 µg/mL; with Acinetobacter baumannii [9], 0.19 µg/mL; with Escherichia coli it was greater than 200 µg/mL. Moreover, the values for the MIC against Staphylococcus aureus [11] and against Staphylococcus aureus [12] were 50 µg/mL (≈ 176 µM) and 176 µM (≈ 50 µg/mL), respectively. For the same compound, the result in assay [8] and in assay [13] was Active. For the same compound, the FIC in the assay on Acinetobacter baumannii [10] was 0.25. Also, the IC50 in the assay with HepG2 [17] came to 76 µg/mL; in the assay with HepG2 [18] it was 160 µg/mL; in assay [14], 3.9 µM.

As to `O=C(Cc1cccc(F)c1F)N1CCC(c2ccccc2)C1` (racemic), the Ki in assay [1] is 4.7 µM; in assay [5], 2.7 µM. In addition, the MIC is 200 µg/mL (≈ 664 µM) with Staphylococcus aureus [2]; 100 µg/mL (≈ 332 µM) in the assay on Staphylococcus aureus [4]; greater than 200 µg/mL in the assay with Acinetobacter baumannii [6]; 25 µg/mL in the assay with Acinetobacter baumannii [7]; 0.19 µg/mL in the assay on Acinetobacter baumannii [9]; greater than 200 µg/mL in the assay on Escherichia coli. Further, the MIC in the assay with Staphylococcus aureus [11] came to 50 µg/mL (≈ 166 µM); against Staphylococcus aureus [12], 166 µM (≈ 50 µg/mL). In addition, the outcome in [8] and in assay [13] was Active. Besides, in the assay with Acinetobacter baumannii [10], the FIC was determined as 0.25. Further, the IC50 with HepG2 [17] came to 68 µg/mL; in the assay with HepG2 [18], 125 µg/mL; in assay [14], 9.3 µM.
